Reference: ChEMBL document CHEMBL1129379, “Heterocyclic ureas: inhibitors of acyl-CoA:cholesterol O-acyltransferase as hypocholesterolemic agents” (J Med Chem, 1996)
pIC50: −log10 of the molar value.

Columns and labels:
[1] = biological target: T1, Sterol O-acyltransferase 1 (Rattus norvegicus) (UniProt O70536); assay: Percent change in plasma total cholesterol in an acute cholesterol-fed rat model of hypercholesterolemia, dose at 3 mg/kg; format: functional, organism-based; set-up: dose 3 mg/kg
T1 sequence (whole entry): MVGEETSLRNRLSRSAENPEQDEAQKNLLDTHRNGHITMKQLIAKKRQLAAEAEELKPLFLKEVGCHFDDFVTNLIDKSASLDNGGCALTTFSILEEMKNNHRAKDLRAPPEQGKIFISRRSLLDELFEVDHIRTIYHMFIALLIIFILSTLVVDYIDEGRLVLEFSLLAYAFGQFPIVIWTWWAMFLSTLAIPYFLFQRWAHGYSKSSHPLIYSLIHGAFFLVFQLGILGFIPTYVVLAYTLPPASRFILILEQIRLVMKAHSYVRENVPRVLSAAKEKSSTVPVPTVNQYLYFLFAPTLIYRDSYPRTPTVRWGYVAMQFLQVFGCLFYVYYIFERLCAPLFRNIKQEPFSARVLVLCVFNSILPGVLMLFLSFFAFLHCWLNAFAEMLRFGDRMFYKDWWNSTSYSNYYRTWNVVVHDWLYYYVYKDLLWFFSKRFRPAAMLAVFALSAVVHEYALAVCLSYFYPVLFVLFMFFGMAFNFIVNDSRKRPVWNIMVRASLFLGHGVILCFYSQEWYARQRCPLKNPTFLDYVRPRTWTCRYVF

[2] = biological target: T1, Sterol O-acyltransferase 1 (Rattus norvegicus); assay: Percent change in plasma total cholesterol in an acute cholesterol-fed rat model of hypercholesterolemia, dose at 30 mg/kg; format: functional, organism-based; set-up: dose 30 mg/kg
[3] = biological target: O-acyltransferase (Oryctolagus cuniculus, UniProt G1SFD9); assay: (§1) Acyl coenzyme A:cholesterol acyltransferase 1 inhibition in vitro measured in rabbit intestinal microsomes; set-up: species or system Intestine
[4] = test system: Rattus norvegicus; assay: Percent change in HDL-C,Dose at 30 mg/kg; format: functional
Procedure, shortened: (§2)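 Chronic rat model of pre-established hypercholesterolemia: 1 week on high-cholesterol diet, then compound dosed orally once daily for 1 week. Plasma total cholesterol, HDL-C and non-HDL-C expressed as percent change versus control; p < 0.05 flagged.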

[5] = biological target: T1, Sterol O-acyltransferase 1 (Rattus norvegicus); assay: (§3) Percent change in plasma TC in the chronic C-fed rat model of pre-established hypercholesterolemia. Dose at 30 mg/kg; format: functional, organism-based; set-up: dose 30 mg/kg; procedure, shortened: as §2
[6] = test system: Rattus norvegicus; assay: Percent change in non-HDL-C Dose at 30 mg/kg; format: functional; procedure, shortened: as §2
[7] = test system: Rattus norvegicus; assay: Percent change in non-HDL-C, dose at 30 mg/kg; format: functional; procedure, shortened: as §2
[8] = test system: Rattus norvegicus; assay: Percent change in plasma TC in the chronic C-fed rat model of pre-established hypercholesterolemia. dose at 30 mg/kg; format: functional; procedure, shortened: as §2
[9] = test system: Rattus norvegicus; assay: Percent change in HDL-C,dose at 30 mg/kg; format: functional; procedure, shortened: as §2
[10] = biological target: T2, Acyl-CoA:cholesterol acyltransferase (Oryctolagus cuniculus) (UniProt Q95214); assay: as §1; conditions: Intestine, concentration not given here
T2 sequence (whole entry): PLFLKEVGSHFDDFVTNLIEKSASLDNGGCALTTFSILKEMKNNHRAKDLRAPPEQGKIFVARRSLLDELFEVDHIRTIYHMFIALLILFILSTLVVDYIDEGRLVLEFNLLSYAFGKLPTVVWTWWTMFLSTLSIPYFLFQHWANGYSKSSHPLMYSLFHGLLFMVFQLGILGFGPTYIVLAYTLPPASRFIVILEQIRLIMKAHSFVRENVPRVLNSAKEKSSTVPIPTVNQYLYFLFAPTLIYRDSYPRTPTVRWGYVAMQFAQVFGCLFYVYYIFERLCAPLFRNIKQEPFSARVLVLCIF
Procedure, shortened: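 ACAT activity in intestinal microsomes from cholesterol-fed rabbits, measured by incubation with 14C-labeled oleoyl-CoA; IC50 is the micromolar concentration giving 50% inhibition of enzyme activity.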

[11] = test system: Rattus norvegicus; assay: Percent change in HDL-Cdose at 30 mg/kg; format: functional; procedure, shortened: as §2
[12] = test system: Rattus norvegicus; assay: Percent change in plasma TC in the chronic C-fed rat model of pre-established hypercholesterolemia. Dose at 10 mg/kg; format: functional; procedure, shortened: as §2
[13] = test system: Canis familiaris; assay: mean blood drug concentration in dog, compound Dose at 3 mg/kg; format: ADME, organism-based, Canis lupus familiaris; set-up: dose 3 mg/kg; conditions: in vivo
Procedure, shortened: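 Cholesterol-fed Beagle dogs dosed at 3 mg/kg. Plasma drug measured by HPLC on a C8 column, acetonitrile/water 4:1 eluent, detection at 190 nm, with a related analog as internal standard. Quantitation limit 40 ng/mL; mean of 6 animals.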

[14] = test system: Rattus norvegicus; assay: Percent change in HDL-C,Dose at 3 mg/kg; format: functional; procedure, shortened: as §2
[15] = test system: Rattus norvegicus; assay: Percent change in non-HDL-C,Dose at 3 mg/kg; format: functional; procedure, shortened: as §2
[16] = test system: Rattus norvegicus; assay: Percent change in plasma TC in the chronic C-fed rat model of pre-established hypercholesterolemia, dose at 3 mg/kg; format: functional; procedure, shortened: as §2
[17] = test system: Canis familiaris; assay: Percent change in plasma cholesterol in dog at 3 mg/kg; format: functional, Canis lupus familiaris
Procedure, shortened: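 Cholesterol-fed female Beagle dogs given bulk drug in capsules before meals, daily for 1 week, at 3 mg/kg po. Plasma total cholesterol compared before and after treatment as percent change; paired two-tailed t-test, n = 6.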

[18] = test system: Rattus norvegicus; assay: Percent change in non-HDL-C,Dose at 30 mg/kg; format: functional; procedure, shortened: as §2
[19] = test system: Rattus norvegicus; assay: Percent change in non-HDL-C,Dose at 10 mg/kg; format: functional; procedure, shortened: as §2
[20] = test system: Rattus norvegicus; assay: Percent change in HDL-C,Dose at 10 mg/kg; format: functional; procedure, shortened: as §2
[21] = test system: Rattus norvegicus; assay: Percent change in plasma TC in the chronic C-fed rat model of pre-established hypercholesterolemia. Dose at 3 mg/kg; format: functional; procedure, shortened: as §2
[22] = test system: Rattus norvegicus; assay: as §3; format: functional; procedure, shortened: as §2
[23] = test system: Rattus norvegicus; assay: Percent change in non-HDL-C,dose at 30 mg/kg; format: functional; procedure, shortened: as §2
[24] = test system: Rattus norvegicus; assay: Percent change in HDL-CDose at 30 mg/kg; format: functional; procedure, shortened: as §2

Compound | Delta TC [1] | Delta TC [2] | pIC50 [3] | other results
CCCCCCCCCCn1nnnc1NC(=O)Nc1c(C(C)C)cccc1C(C)C | -22% | -65% | – | –
CCCCCCCCCCCCCSc1n[nH]c(NC(=O)Nc2c(C(C)C)cccc2C(C)C)n1 | – | 12% | – | –
CCCCCCCCCCCCn1cnc(NC(=O)Nc2c(C(C)C)cccc2C(C)C)n1 | – | -30% | 6.92 | –
CCCCCCCCCCCCc1n[nH]c(NC(=O)Nc2c(C(C)C)cccc2C(C)C)n1 | – | 12% | 5.38 | –
CCCCCCCCCCCCc1coc(NC(=O)Nc2c(C(C)C)cccc2C(C)C)n1 | – | -55% | 7.20 | –
CC(C)=CCC/C(C)=C/Cn1nnc(NC(=O)Nc2c(C(C)C)cccc2C(C)C)n1 | – | -27% | 7.20 | –
CCCCCCCCCCCCc1cc(NC(=O)Nc2c(C(C)C)cccc2C(C)C)on1 | -58% | -61% | 7.72 | Delta HDL-C [4]: 100%; Delta TC [5]: -56%; Non-HDL-C [6]: -68%
CCCCCCCCCCCCCc1cc(NC(=O)Nc2c(C(C)C)cccc2C(C)C)no1 | -59% | -62% | 7.85 | Non-HDL-C [7]: -45%; Delta TC [8]: -40%; Delta HDL-C [9]: 33%
CCCCCCCCCCCCn1nnnc1NC(=O)Nc1c(OC)cc(OC)cc1OC | – | – | – | inhibition [10]: 28%
CCCCCCCCCN1NN=C(NC(=O)Nc2c(C(C)C)cccc2C(C)C)N1 | 1% | -65% | 7.51 | –
CCCCCCCCCCCCCc1nnc(NC(=O)Nc2c(C(C)C)cccc2C(C)C)o1 | -34% | -62% | 7.74 | –
CCCCCCCCCCCCC[S+]([O-])c1n[nH]c(NC(=O)Nc2c(C(C)C)cccc2C(C)C)n1 (stereo not given) | – | -6% | 5.77 | –
CCCCCCCCCCCc1nnc(NC(=O)Nc2c(C(C)C)cccc2C(C)C)s1 | – | -61% | 7.41 | –
COC(=O)CCCCCCCCCCN1NN=C(NC(=O)Nc2c(C(C)C)cccc2C(C)C)N1 | – | -23% | 5.33 | –
CCCCCCCCCCN1NN=C(NC(=O)Nc2c(C(C)C)cccc2C(C)C)N1 | -35% | -62% | 7.85 | –
CCCCCCCCCCCCCCCCN1NN=C(NC(=O)Nc2c(C(C)C)cccc2C(C)C)N1 | -43% | -67% | 7.24 | –
CCCCCCCCCCc1cc(NC(=O)Nc2c(C(C)C)cccc2C(C)C)on1 | -61% | -69% | 7.54 | Delta TC [8]: -13%; Delta HDL-C [11]: -6%; Non-HDL-C [6]: -14%
CC(C)c1cccc(C(C)C)c1NC(=O)Nc1nn[nH]n1 | – | -19% | – | –
CCCCCCCCCCc1sc(NC(=O)Nc2c(C(C)C)cccc2C(C)C)nc1C | – | -33% | 6.92 | –
CCCCCCCCCCCc1csc(NC(=O)Nc2c(C(C)C)cccc2C(C)C)n1 | – | -29% | 6.82 | –
CC(C)c1cccc(C(C)C)c1NC(=O)Nc1nnn(CCCCCCCCCCCOC2CCCCO2)n1 (stereo not given) | -28% | -53% | 7.43 | –
CCCCCCCCCCCCCN1NN=C(NC(=O)Nc2c(C(C)C)cccc2C(C)C)N1 | -67% | -67% | 8.05 | Delta TC [12]: -64%; Plasma level [13]: 76.7 ng/mL; Delta HDL-C [14]: 21%; Non-HDL-C [15]: -47%; Delta HDL-C [4]: 113%; Delta TC [16]: -52%; Delta TC [5]: -66%; Delta plasma cholesterol [17]: -47%; Non-HDL-C [18]: -76%; Non-HDL-C [19]: -73%; Delta HDL-C [20]: 113%
CCCCCCCCCCCCCCc1cc(NC(=O)Nc2c(C(C)C)cccc2C(C)C)on1 | -44% | -64% | 7.55 | Delta HDL-C [24]: 16%; Delta TC [5]: -16%; Non-HDL-C [6]: -18%
CCCCCCCCCCCCCS(=O)(=O)c1n[nH]c(NC(=O)Nc2c(C(C)C)cccc2C(C)C)n1 | – | -11% | 5.33 | –
CCCCCCCCCCCCCSc1nnc(NC(=O)Nc2c(C(C)C)cccc2C(C)C)n1C(C)=O | – | -21% | 6.17 | –
CCCCCCCCCCCCn1cnnc1NC(=O)Nc1c(C(C)C)cccc1C(C)C | – | -28% | – | –
CCCCN1NN=C(NC(=O)Nc2c(C(C)C)cccc2C(C)C)N1 | – | -26% | 7.04 | –
CC(C)c1cccc(C(C)C)c1NC(=O)NC1=NN(Cc2ccccc2)NN1 | – | -27% | 6.43 | –

More lines, main results first:

Delta TC [1] | Delta TC [2] | pIC50 [3] | Compound | other results
– | -28% | 7.49 | CC(C)c1cccc(C(C)C)c1NC(=O)Nc1nnn(CCCCCCCCCCCO)n1 | –
-21% | -59% | 7.14 | CCCCCCN1NN=C(NC(=O)Nc2c(C(C)C)cccc2C(C)C)N1 | –
– | -36% | 6.60 | CCCCCCCCCCCCn1ncnc1NC(=O)Nc1c(C(C)C)cccc1C(C)C | –
– | – | < 5.00 | CC(C)c1cccc(C(C)C)c1NC(=O)Nc1nnn[nH]1 | –
-24% | -67% | 7.23 | CCCCCCCCN1NN=C(NC(=O)Nc2c(C(C)C)cccc2C(C)C)N1 | –
– | -46% | 7.44 | CCCCCCCCCCCCCc1nnc(NC(=O)Nc2c(C(C)C)cccc2C(C)C)s1 | –
– | -39% | 6.82 | CCCCCCCCCc1nnc(NC(=O)Nc2c(C(C)C)cccc2C(C)C)s1 | –
-31% | -58% | 7.92 | CCCCCCCCCCCCN1NN=C(CNC(=O)Nc2c(C(C)C)cccc2C(C)C)N1 | –
– | -40% | 6.82 | CCCCCCCCCCCCN1NN=C(CNC(=O)Nc2c(OC)cc(OC)cc2OC)N1 | –
– | – | 7.46 | CCCCCCCCCCCCn1cnc(NC(=O)Nc2c(C(C)C)cccc2C(C)C)c1 | –
-69% | -75% | 7.18 | CCCCCCCCCCCCN1NN=C(NC(=O)Nc2c(OC)cc(OC)cc2OC)N1 | –
-61% | -67% | 7.85 | CCCCCCCCCCCCN1NN=C(NC(=O)Nc2c(C(C)C)cccc2C(C)C)N1 | Delta TC [12]: -64%; Delta TC [21]: -43%; Plasma level [13]: 29.3 ng/mL; Delta HDL-C [14]: 20%; Non-HDL-C [15]: -47%; Delta plasma cholesterol [17]: -39%; Delta TC [22]: -69%; Non-HDL-C [23]: -78%; Non-HDL-C [19]: -72%; Delta HDL-C [9]: 93%; Delta HDL-C [20]: 87%
-63% | -70% | 8.05 | CCCCCCCCCCCN1NN=C(NC(=O)Nc2c(C(C)C)cccc2C(C)C)N1 | –
-45% | -57% | 6.68 | CCCCCCCCCCCCn1nnnc1NC(=O)Nc1c(C(C)C)cccc1C(C)C | –
-51% | -62% | 7.89 | CCCCCCCCCCCCCc1cc(NC(=O)Nc2c(C(C)C)cccc2C(C)C)on1 | Delta HDL-C [24]: 111%; Delta TC [5]: -53%; Non-HDL-C [6]: -65%
